# Screening results deposited in PubChem by several laboratories.
# Glyco luc inh – N-linked glycosylation inhibition; AID 588692; hit rate 0.23% among 360,000; reporter increase, % at 12.5 µM; D54 ERlucT glycosylation luciferase reporter, 24 h; percent of 100 nM tunicamycin response;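 active = mean luciferase reporter signal, scaled so untreated is 0 and the glycosylation-blocking control 100, at or above a set limit in every replicate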;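 note: luciferase carries N-glycosylation sites so blocking glycosylation raises the light; 0% = median of neutral control wells and 100% = median of 100 nM tunicamycin wells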
# ALR inh – blocks human ALR sulfhydryl oxidase activity. purified ALR, DTT oxidation, H2O2 HRP-luminol luminescence. inhibition, % (concentration not given with the values). hit rate 3.8% among 290,000;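 active = mean replicate inhibition above about 79%, with every replicate also reaching it, limit read from the data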
# Target sequence (P55789 whole entry, looked up): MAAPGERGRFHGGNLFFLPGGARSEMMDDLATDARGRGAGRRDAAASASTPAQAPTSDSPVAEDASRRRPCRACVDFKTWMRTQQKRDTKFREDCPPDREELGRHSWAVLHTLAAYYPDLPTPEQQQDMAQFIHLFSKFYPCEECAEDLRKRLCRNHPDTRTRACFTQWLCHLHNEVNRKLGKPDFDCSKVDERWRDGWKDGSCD
# T cell HTS – T cell immune modulation candidate; response (vesicle binding), % at 7 µM; AID 2052; 2C CD8+ T cell-vesicle binding, flow cytometry; active compounds read low; hit rate 0.068% among 330,000;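 active = response, share of CD8 T cells binding vesicles, and their 90th percentile fluorescence all below set limits, cut at about 80% in these data, passing the limit was not always enough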;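 note: values below 100% mean blocked vesicle binding to the CD8+ T cells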
#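 Read-out – percent CD8+ FL2 mean versus row control · System – murine 2C transgenic CD8+ T lymphocytes · Times – 1.5 h cell–vesicle binding at 37 °C, then 20 min icy labelling · Control set – naked vesicles low, QL9 vesicles with vehicle high · Detection – cytometric PE anti-B7-1 and Alexa647 anti-CD8 signals after 1% paraformaldehyde fixation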
# Starred values were filed as active, the others as inactive; i = inactive; ? = inconclusive; · = no result given. Only a selection was taken, and hits are over-represented in it overall.
SMILES,Glyco luc inh,ALR inh,T cell HTS
COc1ccccc1N1CCN(S(=O)(=O)/C=C/c2ccccc2)CC1,-0.8,-2.3,280.9
Cc1ccc(SCc2cc(=O)c3c(=O)n(-c4ccccc4)[nH]c3[nH]2)cc1,0.4,93.7*,346.9
COc1cc(/C=C2/C(=O)NN(c3cccc(C)c3)C2=O)ccc1OC(=O)c1ccco1,6.6,10.6,220.5
Cc1ccc([C@H]2C[C@@H](n3cc(C4CC4)nn3)[C@H](O)CN2C(=O)C2CCCCC2)cc1,-0.3,·,·
N#CC1=C(N)NC(SCc2ccc(Br)cc2)=C(C#N)C12CCCCC2,-2.4,-19.7,240.9
CCc1ccc2cc3c(cc2n1)C(=O)c1ccccc1-3,-0.9,·,·
Cc1cc(NS(=O)(=O)c2ccc(Nc3nc(-c4ccc(C)c(C)c4)cs3)cc2)no1,3.0,30.7,624.3
COc1ccc(NC2CCCN(C(=O)c3cccc(C)n3)C2)cc1OC (configuration not stated),2.5,?,251.8
Cc1ccc(OC(=O)COc2ccccc2C)c(-n2nc3ccccc3n2)c1,-4.8,96.3*,208.2
O=C(Cn1cc(S(=O)(=O)N2CCN(c3ccccc3F)CC2)c2ccccc2c1=O)NCCCN1CCCCCC1,-4.2,4.7,201.8
N#Cc1c(NC(=O)c2cccnc2)sc2c1CCC2,10.0,8.0,212.7
c1ccc(-c2nc3ccccc3[nH]2)cc1,-3.7,-4.3,467.7
CCC(=O)N1CCN=C1SCc1ccccc1Cl,-0.7,99.7*,i
Cn1c2c(c(=O)n(C)c1=O)C(C(F)(F)F)(C(F)(F)F)N=C(CCC1CCCCC1)N2,-8.0,-33.1,172.4
CN(Cc1ccco1)C(=O)CCc1nc2sc3c(c2c(=O)[nH]1)CCCC3,-0.8,8.7,445.1
COc1ccccc1NC(=O)c1ccc2[nH]c(C)c(C)c2c1,-1.4,86.8*,190.8
CCOc1ccc2nc(NCCO)[nH]c2c1,3.2,43.1,317.3
Cc1cccc(N2CCN(CC(=O)N(C)Cc3ccccc3)CC2C)c1 (configuration not stated),0.3,98.4*,79.6
CCOC(=O)c1c(N)c2cc([N+](=O)[O-])ccc2n1C,-0.3,9.8,263.0
OC[C@@H]1CN(Cc2ccco2)C[C@H](n2cnc3c(Nc4ccccc4)ncnc32)O1,0.6,·,·
O=C(Nc1sc2c(c1C(=O)O)CCCC2)c1cccs1,-1.3,31.1,195.9
CN(C)c1ccc(/C=N/NC(=O)c2cccc(N3CCCC3=O)c2)cc1,1.6,87.5*,157.1
COc1ccc(-c2cc(C)no2)cc1S(=O)(=O)Nc1cccc(C)c1,5.3,-1.5,281.2
O=C(O)c1ccc2c(c1)C(=O)N(Cc1ccc3c(c1)OCO3)C2=O,0.4,87.0*,679.7
COC(=O)c1ccc(/C=N/NC(=S)NC(C)C)cc1,-4.4,-3.9,156.2
SMILES,Glyco luc inh,ALR inh,T cell HTS
CCNCc1ccccc1OCc1ccccc1,0.5,9.2,165.0
c1cc(-c2cn(C[C@H]3CC[C@@H]([C@@H]4CC[C@H](Cn5cc(-c6ccsc6)nn5)O4)O3)nn2)cs1,4.4,-9.5,446.2
Cc1cccc(NC(=O)CSCC(=O)Nc2sccc2C#N)c1,4.0,98.4*,499.6
COCCNC(=O)C1(C)CCCN(CCOc2ccc(Cl)cc2)C1 (configuration not stated),-2.0,·,·
O=C(NCCC1CCCCN1S(=O)(=O)c1ccc(F)cc1)C(=O)Nc1ccccc1 (configuration not stated),-2.6,-1.7,142.5
O=C(O)CCc1ccc(-c2ccc(Br)cc2)n1-c1ccc(O)cc1,2.2,58.3,163.4
Cc1cc(C)n(CC(=O)N/N=C/c2ccccn2)n1,1.2,2.8,184.0
Cc1nnc(SCC(=O)NCc2ccco2)[nH]c1=O,0.2,-1.7,385.1
CC(C)NC(=O)c1ccc2c(c1)N(Cc1ccccc1)C(=O)C(C)(C)O2,-2.4,-5.5,157.3
O=[N+]([O-])c1ccc(-c2cnc(NO)nc2)cc1,0.8,99.1*,251.5
COc1ccc(NC(=O)CN(C)C(=O)c2cccc(S(=O)(=O)N3CCN(c4ccc(F)cc4)CC3)c2)cc1,-3.8,·,·
CC(=O)OCC(=O)C1(O)CCC2C3CCC4=CC(=O)CCC4(C)C3C(O)CC21C (configuration not stated),0.2,·,·
COc1cc(/C=N/n2c(COc3ccccc3)n[nH]c2=S)cc(Br)c1O,4.5,97.0*,886.2
